Measured values reported in ChEMBL document CHEMBL4308835, “Fluorine-Substituted Pyrrolo[2,3- d]Pyrimidine Analogues with Tumor Targeting via Cellular Uptake by Folate Receptor α and the Proton-Coupled Folate Transporter and Inhibition of de Novo Purine Nucleotide Biosynthesis” (J Med Chem, 2018).
Calls of active or inactive are those of the source. The calls are words filed in the database; no cut-off is given here.

Experiments:
[1] = target: T1, Proton-coupled folate transporter (Homo sapiens) (UniProt Q96NT5); experiment: Inhibition of human PCFT expressed in Chinese hamster R2/PCFT4 cells assessed as reduction in [3H]MTX uptake at pH 5.5 at 1 to 10 uM measured over 2 mins; assay type: cell-based
T1 sequence (whole entry): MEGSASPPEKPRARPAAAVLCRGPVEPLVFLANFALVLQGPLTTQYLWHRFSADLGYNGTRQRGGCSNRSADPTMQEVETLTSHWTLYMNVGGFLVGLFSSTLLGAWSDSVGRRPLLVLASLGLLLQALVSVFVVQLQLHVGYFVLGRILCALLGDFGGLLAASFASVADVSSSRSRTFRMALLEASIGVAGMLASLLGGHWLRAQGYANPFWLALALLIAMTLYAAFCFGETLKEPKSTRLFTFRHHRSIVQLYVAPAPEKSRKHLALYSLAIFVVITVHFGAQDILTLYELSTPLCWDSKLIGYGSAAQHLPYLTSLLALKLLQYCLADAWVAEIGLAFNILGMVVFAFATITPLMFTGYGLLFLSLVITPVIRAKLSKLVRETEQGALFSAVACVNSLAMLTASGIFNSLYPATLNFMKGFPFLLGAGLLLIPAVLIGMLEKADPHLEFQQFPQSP

[2] = target: T2, Reduced folate transporter (Homo sapiens) (UniProt P41440); experiment: Inhibition of human RFC2 expressed in human HeLa R1-11 cells assessed as reduction in [3H]MTX uptake at pH 7.2 at 10 uM measured over 2 mins relative to control; assay type: cell-based
T2 sequence (whole entry): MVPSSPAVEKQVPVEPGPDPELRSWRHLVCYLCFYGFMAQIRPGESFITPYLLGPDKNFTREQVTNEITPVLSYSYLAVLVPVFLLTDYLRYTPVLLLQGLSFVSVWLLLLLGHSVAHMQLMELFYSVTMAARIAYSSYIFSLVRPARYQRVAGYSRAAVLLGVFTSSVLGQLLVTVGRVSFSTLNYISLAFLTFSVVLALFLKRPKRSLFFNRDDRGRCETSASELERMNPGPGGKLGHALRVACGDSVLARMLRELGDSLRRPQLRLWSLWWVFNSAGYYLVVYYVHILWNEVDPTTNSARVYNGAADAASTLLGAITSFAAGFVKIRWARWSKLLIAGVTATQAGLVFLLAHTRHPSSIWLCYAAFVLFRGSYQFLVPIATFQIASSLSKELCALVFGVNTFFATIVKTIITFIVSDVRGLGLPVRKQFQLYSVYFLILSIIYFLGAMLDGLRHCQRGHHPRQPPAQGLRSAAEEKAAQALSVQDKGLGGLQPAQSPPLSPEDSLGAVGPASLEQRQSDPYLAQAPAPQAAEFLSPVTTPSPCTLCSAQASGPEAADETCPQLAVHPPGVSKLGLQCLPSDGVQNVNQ

[3] = target: T2, Reduced folate transporter (Homo sapiens); experiment: Inhibition of human RFC2 expressed in human HeLa R1-11 cells assessed as reduction in [3H]MTX uptake at pH 7.2 at 1 uM measured over 2 mins relative to control; assay type: cell-based
[4] = target: T1, Proton-coupled folate transporter (Homo sapiens); experiment: Inhibition of human PCFT expressed in Chinese hamster R2/PCFT4 cells assessed as reduction in [3H]MTX uptake at pH 5.5 at 10 uM measured over 2 mins relative to control; assay type: cell-based
[5] = target: T1, Proton-coupled folate transporter (Homo sapiens); experiment: Inhibition of human PCFT expressed in Chinese hamster R2/PCFT4 cells assessed as reduction in [3H]MTX uptake at pH 5.5 at 1 uM measured over 2 mins relative to control; assay type: cell-based
[6] = target: Folate receptor alpha (Homo sapiens) (UniProt P15328); experiment: Displacement of [3H]folic acid from human FRalpha expressed in Chinese hamster RT16 cells at 10 to 1000 nM after 15 mins; assay type: cell-based
Folate receptor alpha (Homo sapiens), sequence (P15328 25-234 limits assumed): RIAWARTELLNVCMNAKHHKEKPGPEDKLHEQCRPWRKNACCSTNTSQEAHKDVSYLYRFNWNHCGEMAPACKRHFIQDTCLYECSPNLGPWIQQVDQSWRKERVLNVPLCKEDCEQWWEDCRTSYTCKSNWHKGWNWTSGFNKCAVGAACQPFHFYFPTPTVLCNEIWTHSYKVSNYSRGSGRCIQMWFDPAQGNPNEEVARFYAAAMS
How it was run: (§1)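 RT16 (FRα) or D4 (FRβ) CHO cells at ~80% confluence were washed with PBS at 4 °C, then with pH 3.5 acetate buffer to strip bound folate, then HEPES-buffered saline pH 7.4. Cells were incubated with 50 nM [³H]folic acid plus competitor (10–1000 nM) for 15 min at 4 °C, washed, and solubilized in NaOH. Bound radioactivity was normalized to protein.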

IGROV-1 [7] = experiment: Antiproliferative activity against human IGROV1 cells at 1 to 1000 nM in presence of 60 uM adenosine after 96 hrs by Cell-Titer Blue assay; assay type: functional, cell-based
How it was run: (§2)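 IGROV1 cells, 2000/well, in folate-free RPMI 1640 with 10% dialyzed FBS, L-glutamine, 25 nM LCV. A range of drug concentrations was given with thymidine (10 μM), adenosine (60 μM) or AICA (320 μM) added. After 96 h, proliferation was measured by Cell-Titer Blue fluorescence. At least triplicate experiments.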

IGROV-1 [8] = experiment: Antiproliferative activity against human IGROV1 cells at 1 to 1000 nM in presence of 10 uM thymidine after 96 hrs by Cell-Titer Blue assay; assay type: functional, cell-based; how it was run: as §2
IGROV-1 [9] = experiment: Antiproliferative activity against human IGROV1 cells at 1 to 1000 nM in presence of 320 uM AICA after 96 hrs by Cell-Titer Blue assay; assay type: functional, cell-based; how it was run: as §2
A2780 = experiment: Antiproliferative activity against human A2780 cells after 96 hrs by Cell-Titer Blue assay; assay type: functional, cell-based; conditions: A2780, 96 h
IGROV-1 [10] = experiment: Antiproliferative activity against FRalpha […] human IGROV1 KD10 cells after 96 hrs by Cell-Titer Blue assay; assay type: functional, cell-based; conditions: IGROV-1, 96 h
IGROV-1 [11] = experiment: Antiproliferative activity against FRalpha […] human IGROV1 KD4 cells after 96 hrs by Cell-Titer Blue assay; assay type: functional, cell-based; conditions: IGROV-1, 96 h
IGROV-1 [12] = experiment: Antiproliferative activity against human IGROV1 cells harboring non targeted control shRNA sequence after 96 hrs by Cell-Titer Blue assay; assay type: functional, cell-based; conditions: IGROV-1, 96 h
IGROV-1 [13] = experiment: Antiproliferative activity against wild type human IGROV1 cells after 96 hrs by Cell-Titer Blue assay; assay type: functional, cell-based; conditions: IGROV-1, 96 h
IGROV-1 [14] = experiment: Anticlonogenic activity against human IGROV1 cells incubated for 24 hrs followed by compound wash out and measured after 10 days by methylene blue staining-based assay; assay type: functional, cell-based
How it was run: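 IGROV1 cells plated in folate-free RPMI 1640 (pH 7.2), 10% dialyzed FBS, 25 nM LCV. After 24 h adherence, exposed to drug (0–20 μM) for 24 h at pH 6.8 (25 mM PIPES/25 mM HEPES). Washed, then grown drug-free at pH 7.2 (100 mM HEPES) with 25 nM LCV for up to 10 days at 37 °C. Colonies stained with methylene blue and counted electronically. Values normalized to vehicle controls. Triplicate experiments.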

[15] = target: T3, Proton-coupled folate transporter (Homo sapiens, UniProt Q96NT5); experiment: Inhibition of human PCFT expressed in Chinese hamster R2/PCFT4 cells assessed as reduction in [3H]MTX uptake at pH 5.5 measured over 2 mins by Dixon plot analysis; assay type: cell-based
T3 sequence (Q96NT5 whole entry): T1 sequence (whole entry)
How it was run: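 Competitor concentrations ranged from 0.05 to 0.5 μM. Ki was obtained by Dixon plot. Mean ± SE of four independent experiments.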

[16] = Antiproliferative activity in Chinese hamster R2 cells deficient in RFC, PCFT, and FRalpha assessed as reduction in cell growth after 96 hrs by Cell-Titer Blue assay; assay type: cell-based; conditions: Cricetulus griseus, R2, 96 h
[17] = target: Folate receptor beta (Homo sapiens) (UniProt P14207); experiment: Displacement of [3H]folic acid from human FRbeta expressed in Chinese hamster D4 cells at 10 to 1000 nM after 15 mins; assay type: cell-based; how it was run: as §1
Folate receptor beta (Homo sapiens), sequence (P14207 17-230 limits assumed): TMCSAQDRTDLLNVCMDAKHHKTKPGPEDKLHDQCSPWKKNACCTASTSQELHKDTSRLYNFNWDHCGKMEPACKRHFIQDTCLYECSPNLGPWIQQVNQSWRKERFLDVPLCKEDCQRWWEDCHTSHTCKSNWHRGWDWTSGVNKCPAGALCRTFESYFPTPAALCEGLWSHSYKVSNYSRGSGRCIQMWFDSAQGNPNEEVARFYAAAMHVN

[18] = target: T4, Trifunctional purine biosynthetic protein adenosine-3 (Homo sapiens, UniProt P22102); experiment: Inhibition of GARFTase in human IGROV1 cells assessed as decrease in incorporation of [14C(U)glycine into [14C]formyl GAR formation after 24 hrs; assay type: cell-based
T4 sequence (P22102 whole entry): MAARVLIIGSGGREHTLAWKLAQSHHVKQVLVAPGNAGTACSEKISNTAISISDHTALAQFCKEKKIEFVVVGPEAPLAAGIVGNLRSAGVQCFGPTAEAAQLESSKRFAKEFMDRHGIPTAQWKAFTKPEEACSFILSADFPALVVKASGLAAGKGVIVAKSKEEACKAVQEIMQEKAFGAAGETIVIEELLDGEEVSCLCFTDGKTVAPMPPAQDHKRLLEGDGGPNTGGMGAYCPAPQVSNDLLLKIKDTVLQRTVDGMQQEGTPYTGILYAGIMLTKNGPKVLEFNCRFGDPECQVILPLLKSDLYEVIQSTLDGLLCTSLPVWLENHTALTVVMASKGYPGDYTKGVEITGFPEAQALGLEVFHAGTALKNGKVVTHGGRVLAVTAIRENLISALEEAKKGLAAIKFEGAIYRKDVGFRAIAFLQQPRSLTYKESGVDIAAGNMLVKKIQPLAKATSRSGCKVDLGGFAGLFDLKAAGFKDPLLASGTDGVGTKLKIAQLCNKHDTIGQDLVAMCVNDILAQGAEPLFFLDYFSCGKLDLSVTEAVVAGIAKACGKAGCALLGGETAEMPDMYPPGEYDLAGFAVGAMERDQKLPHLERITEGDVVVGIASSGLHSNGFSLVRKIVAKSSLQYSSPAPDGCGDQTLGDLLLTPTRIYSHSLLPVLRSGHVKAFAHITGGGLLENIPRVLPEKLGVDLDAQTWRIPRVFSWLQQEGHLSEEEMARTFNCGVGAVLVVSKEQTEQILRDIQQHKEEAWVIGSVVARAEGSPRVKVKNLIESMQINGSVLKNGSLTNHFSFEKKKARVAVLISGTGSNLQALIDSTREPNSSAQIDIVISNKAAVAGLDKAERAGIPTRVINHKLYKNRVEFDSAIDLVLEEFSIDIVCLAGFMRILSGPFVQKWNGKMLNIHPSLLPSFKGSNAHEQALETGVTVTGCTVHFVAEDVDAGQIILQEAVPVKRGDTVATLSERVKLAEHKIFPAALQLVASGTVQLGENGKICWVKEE

SMILES | inhibition [1] | inhibition [2] | inhibition [3] | inhibition [4] | inhibition [5] | inhibition [6] | Activity (IGROV-1 [7]) | Activity (IGROV-1 [8]) | Activity (IGROV-1 [9]) | IC50 (A2780) [nM] | IC50 (IGROV-1 [10]) [nM] | IC50 (IGROV-1 [11]) [nM] | IC50 (IGROV-1 [12]) [nM] | IC50 (IGROV-1 [13]) [nM] | IC50 (IGROV-1 [14]) [nM] | Ki [15] [nM] | IC50 [16] [nM] | inhibition [17] | IC50 [18] [nM]
Nc1nc(N)c2nc(CNc3ccc(C(=O)N[C@@H](CCCNC(=O)c4ccccc4C(=O)O)C(=O)O)cc3)cnc2n1 | Active | inactive | inactive | Active | Active |  |  |  |  |  |  |  |  |  |  |  |  |  | 
Nc1nc2[nH]c(CCCCc3ccc(C(=O)N[C@@H](CCC(=O)O)C(=O)O)c(F)c3)cc2c(=O)[nH]1 |  | inactive | inactive | 90 to 95% | 60 to 85% | Active | inactive | Active | inactive |  |  |  |  |  |  |  |  |  | 
Nc1nc2[nH]c(CCCCc3ccc(C(=O)N[C@@H](CCC(=O)O)C(=O)O)cc3)cc2c(=O)[nH]1 |  | inactive | inactive |  |  |  |  |  |  | 14.2 | > 1000 |  |  |  |  |  |  |  | 
Nc1nc2[nH]cc(CCc3ccc(C(=O)N[C@@H](CCC(=O)O)C(=O)O)cc3)c2c(=O)[nH]1 [PEMETREXED] |  | inactive | inactive |  |  |  |  |  |  | 39.4 | 22.2 | 46.6 | 71 | 104 | > 20000 |  |  |  | 
Nc1nc2[nH]c(CCCc3ccc(C(=O)N[C@@H](CCC(=O)O)C(=O)O)cc3)cc2c(=O)[nH]1 | Active | inactive | inactive | Active | Active |  | inactive | Active | inactive | 2.72 |  |  |  |  |  | 630 | > 1000 |  | 
Nc1nc2[nH]c(CCCCc3csc(C(=O)N[C@@H](CCC(=O)O)C(=O)O)c3)cc2c(=O)[nH]1 | Active | inactive | inactive | Active | Active | Active |  |  |  | 28.8 | > 1000 | > 1000 | 40.7 | 54.3 |  | 360 | > 1000 | Active | 
Nc1nc2[nH]c(CCCCc3ccc(C(=O)N[C@@H](CCC(=O)O)C(=O)O)nc3)cc2c(=O)[nH]1 | Active | inactive | inactive | Active | Active | Active |  |  |  | 5.42 | 30.5 | 64.1 | 1.55 | 1.87 |  | 240 |  |  | 
Nc1nc2[nH]c(CCCCc3cnc(C(=O)N[C@@H](CCC(=O)O)C(=O)O)c(F)c3)cc2c(=O)[nH]1 |  | inactive | inactive | 90 to 95% | 60 to 85% | Active | inactive | Active | inactive |  | > 1000 | > 1000 |  |  |  |  | > 1000 |  | 2
